Results from ChEMBL document CHEMBL3286287, “Identification of a new selective dopamine D4 receptor ligand” (Bioorg Med Chem, 2014).

How the values were obtained:
[1] = Selectivity ratio of Ki for human dopamine D2 receptor to Ki for rat dopamine D4 receptor
[2] = Selectivity ratio of Ki for human dopamine D3 receptor to Ki for rat dopamine D4 receptor
[3] = target: D(1B) dopamine receptor (Homo sapiens, UniProt P21918); experiment: Displacement of [3H]SCH23390 from human dopamine D5 receptor by PDSP assay; details: for inhibition: concentration not given here
Sequence of D(1B) dopamine receptor (P21918 whole entry): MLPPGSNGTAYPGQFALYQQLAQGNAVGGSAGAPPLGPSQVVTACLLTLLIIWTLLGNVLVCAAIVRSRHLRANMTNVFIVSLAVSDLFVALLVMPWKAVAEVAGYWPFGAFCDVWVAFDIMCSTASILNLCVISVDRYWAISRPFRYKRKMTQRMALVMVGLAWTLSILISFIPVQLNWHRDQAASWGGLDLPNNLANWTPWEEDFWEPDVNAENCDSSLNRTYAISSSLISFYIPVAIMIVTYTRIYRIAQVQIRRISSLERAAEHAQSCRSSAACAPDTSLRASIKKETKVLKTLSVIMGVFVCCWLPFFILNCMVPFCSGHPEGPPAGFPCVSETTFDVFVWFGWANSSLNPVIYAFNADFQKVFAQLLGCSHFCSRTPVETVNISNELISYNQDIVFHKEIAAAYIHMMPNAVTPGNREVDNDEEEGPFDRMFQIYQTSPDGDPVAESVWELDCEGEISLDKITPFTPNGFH

[4] = target: D(1A) dopamine receptor (Homo sapiens, UniProt P21728); experiment: Displacement of [3H]SCH23390 from human dopamine D1 receptor by PDSP assay; details: for inhibition: concentration not given here
Sequence of D(1A) dopamine receptor (P21728 whole entry): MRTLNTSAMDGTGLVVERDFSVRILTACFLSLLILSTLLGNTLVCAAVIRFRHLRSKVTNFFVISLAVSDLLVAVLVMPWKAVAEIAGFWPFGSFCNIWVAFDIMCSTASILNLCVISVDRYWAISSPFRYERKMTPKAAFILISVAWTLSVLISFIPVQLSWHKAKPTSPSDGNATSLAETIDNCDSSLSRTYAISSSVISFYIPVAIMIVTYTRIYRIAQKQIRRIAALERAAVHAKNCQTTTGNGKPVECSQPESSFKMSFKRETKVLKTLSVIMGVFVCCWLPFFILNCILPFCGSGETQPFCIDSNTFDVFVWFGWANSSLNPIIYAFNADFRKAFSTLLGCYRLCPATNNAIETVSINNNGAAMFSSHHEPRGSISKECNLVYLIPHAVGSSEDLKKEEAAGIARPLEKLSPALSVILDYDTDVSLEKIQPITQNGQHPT

[5] = target: T1, D(4) dopamine receptor (Rattus norvegicus, UniProt P30729); experiment: Displacement of [3H]N-methylspiperone from rat dopamine D4 receptor by PDSP assay
T1 sequence (P30729 whole entry): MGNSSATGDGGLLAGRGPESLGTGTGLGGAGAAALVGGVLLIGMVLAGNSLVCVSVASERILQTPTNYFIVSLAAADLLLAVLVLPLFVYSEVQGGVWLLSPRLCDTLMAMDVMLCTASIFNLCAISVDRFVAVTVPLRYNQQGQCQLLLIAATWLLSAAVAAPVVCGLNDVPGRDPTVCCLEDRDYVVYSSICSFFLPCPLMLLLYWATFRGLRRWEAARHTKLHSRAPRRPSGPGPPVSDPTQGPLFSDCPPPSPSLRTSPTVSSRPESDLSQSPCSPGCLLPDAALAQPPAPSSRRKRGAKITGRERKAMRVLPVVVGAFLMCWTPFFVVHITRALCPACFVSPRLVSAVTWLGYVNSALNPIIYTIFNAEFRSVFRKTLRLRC

[6] = target: D(3) dopamine receptor (Homo sapiens, UniProt P35462); experiment: Displacement of [3H]N-methylspiperone from human dopamine D3 receptor by PDSP assay
Sequence of D(3) dopamine receptor (P35462 whole entry): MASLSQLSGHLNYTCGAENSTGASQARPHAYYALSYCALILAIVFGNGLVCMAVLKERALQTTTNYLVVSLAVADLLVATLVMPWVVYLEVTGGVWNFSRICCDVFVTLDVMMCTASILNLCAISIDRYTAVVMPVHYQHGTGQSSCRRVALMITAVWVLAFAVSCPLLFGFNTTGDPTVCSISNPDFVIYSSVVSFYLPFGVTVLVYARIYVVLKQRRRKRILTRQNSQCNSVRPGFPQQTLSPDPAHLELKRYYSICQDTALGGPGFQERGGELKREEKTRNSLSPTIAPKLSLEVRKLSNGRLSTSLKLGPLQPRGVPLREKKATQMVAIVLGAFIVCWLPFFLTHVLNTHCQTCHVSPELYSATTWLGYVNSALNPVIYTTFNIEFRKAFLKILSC

[7] = target: D(2) dopamine receptor (Homo sapiens, UniProt P14416); experiment: Displacement of [3H]N-methylspiperone from human dopamine D2 receptor by PDSP assay
Sequence of D(2) dopamine receptor (P14416 whole entry): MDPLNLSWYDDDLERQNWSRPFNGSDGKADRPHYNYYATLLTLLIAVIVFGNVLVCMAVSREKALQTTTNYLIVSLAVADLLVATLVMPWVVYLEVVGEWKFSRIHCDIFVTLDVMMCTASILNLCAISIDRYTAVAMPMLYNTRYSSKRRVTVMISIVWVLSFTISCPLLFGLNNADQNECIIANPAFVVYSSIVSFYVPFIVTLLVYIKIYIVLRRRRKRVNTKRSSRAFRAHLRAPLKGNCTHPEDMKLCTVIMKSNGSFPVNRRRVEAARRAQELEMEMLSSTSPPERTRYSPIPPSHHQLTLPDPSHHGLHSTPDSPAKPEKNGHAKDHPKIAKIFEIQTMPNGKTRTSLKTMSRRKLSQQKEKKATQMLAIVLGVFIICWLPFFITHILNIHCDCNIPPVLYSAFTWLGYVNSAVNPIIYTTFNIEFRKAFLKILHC

[8] = target: 5-hydroxytryptamine receptor 7 (Homo sapiens, UniProt P34969); experiment: Displacement of [3H]LSD from human 5-HT7 receptor by PDSP assay
Sequence of 5-hydroxytryptamine receptor 7 (P34969 whole entry): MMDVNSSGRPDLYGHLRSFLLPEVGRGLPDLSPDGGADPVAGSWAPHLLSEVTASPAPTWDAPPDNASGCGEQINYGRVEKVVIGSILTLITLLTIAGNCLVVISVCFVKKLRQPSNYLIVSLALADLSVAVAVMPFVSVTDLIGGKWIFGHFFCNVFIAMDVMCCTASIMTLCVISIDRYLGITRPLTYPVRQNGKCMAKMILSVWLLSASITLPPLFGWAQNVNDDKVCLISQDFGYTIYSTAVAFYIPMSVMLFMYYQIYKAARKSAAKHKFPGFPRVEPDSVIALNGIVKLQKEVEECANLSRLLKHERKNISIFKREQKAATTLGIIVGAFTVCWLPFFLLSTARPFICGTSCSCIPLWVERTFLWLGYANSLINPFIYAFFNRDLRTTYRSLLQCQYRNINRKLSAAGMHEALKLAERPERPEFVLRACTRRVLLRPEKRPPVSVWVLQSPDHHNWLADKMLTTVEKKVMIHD

[9] = target: Sigma non-opioid intracellular receptor 1 (Homo sapiens, UniProt Q99720); experiment: Binding affinity to sigma-1 receptor (unknown origin) by PDSP assay
Sequence of Sigma non-opioid intracellular receptor 1 (Q99720 whole entry): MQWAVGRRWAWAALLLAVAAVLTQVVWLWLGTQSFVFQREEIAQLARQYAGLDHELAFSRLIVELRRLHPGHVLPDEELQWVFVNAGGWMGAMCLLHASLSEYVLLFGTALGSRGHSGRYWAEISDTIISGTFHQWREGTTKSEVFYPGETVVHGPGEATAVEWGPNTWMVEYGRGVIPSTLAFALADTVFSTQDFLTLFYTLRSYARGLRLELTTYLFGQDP

[10] = target: 5-hydroxytryptamine receptor 2A (Rattus norvegicus, UniProt P14842); experiment: Displacement of [3H]ketanserin from rat 5-HT2A receptor by PDSP assay
Sequence of 5-hydroxytryptamine receptor 2A (P14842 whole entry): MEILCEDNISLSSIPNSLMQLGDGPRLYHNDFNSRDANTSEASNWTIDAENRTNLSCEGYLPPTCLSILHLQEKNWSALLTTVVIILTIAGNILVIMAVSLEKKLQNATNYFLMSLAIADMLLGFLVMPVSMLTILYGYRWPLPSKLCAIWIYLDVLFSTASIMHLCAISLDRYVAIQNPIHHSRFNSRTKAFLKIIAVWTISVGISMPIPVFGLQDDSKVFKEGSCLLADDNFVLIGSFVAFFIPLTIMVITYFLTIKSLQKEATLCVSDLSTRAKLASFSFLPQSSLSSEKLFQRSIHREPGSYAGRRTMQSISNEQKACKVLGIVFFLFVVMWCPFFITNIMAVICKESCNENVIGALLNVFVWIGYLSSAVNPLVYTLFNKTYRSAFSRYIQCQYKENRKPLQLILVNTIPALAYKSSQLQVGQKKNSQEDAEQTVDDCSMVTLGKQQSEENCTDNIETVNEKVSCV
Procedure, shortened: (§1)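 Ki values were determined by the NIMH Psychoactive Drug Screening Program using radioligand displacement. Compounds first went through a primary assay.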

[11] = target: T2, 5-hydroxytryptamine receptor 2C (Rattus norvegicus, UniProt P08909); experiment: Displacement of [3H]mesulergine from rat 5-HT2C receptor by PDSP assay; procedure, shortened: as §1
T2 sequence (P08909 whole entry): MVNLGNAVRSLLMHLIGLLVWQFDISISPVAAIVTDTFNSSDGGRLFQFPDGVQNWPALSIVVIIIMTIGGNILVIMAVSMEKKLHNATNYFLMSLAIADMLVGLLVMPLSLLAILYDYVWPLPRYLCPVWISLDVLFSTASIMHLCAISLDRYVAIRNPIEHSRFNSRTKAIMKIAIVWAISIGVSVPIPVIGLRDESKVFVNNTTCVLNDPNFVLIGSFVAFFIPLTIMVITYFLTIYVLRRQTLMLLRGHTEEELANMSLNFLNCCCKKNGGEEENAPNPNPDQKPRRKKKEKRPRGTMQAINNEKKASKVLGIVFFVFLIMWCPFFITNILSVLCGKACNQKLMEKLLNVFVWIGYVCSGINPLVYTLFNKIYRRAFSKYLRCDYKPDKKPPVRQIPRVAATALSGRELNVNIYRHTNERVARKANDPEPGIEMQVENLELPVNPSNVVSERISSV

[12] = Binding affinity to sigma-2 receptor (unknown origin) by PDSP assay; design: species or system Homo sapiens

## Fc1ccc(CCCCN2CCN(c3ccc(Cl)cc3)CC2)cc1
[1]
  Ratio Ki: 36.4
[2]
  Ratio Ki: 33.5
[3]
  Ki: 1760 nM
[4]; read-out: Ki
  Ki: 589 nM

## O=C(CCCN1CCN(c2ccc(Cl)cc2)CC1)c1ccc(F)cc1
[5]; read-out: Ki
  Ki: 17.5 nM

## O=C1c2ccc(F)cc2CC1CCN1CCN(c2ccc(Cl)cc2)CC1 (centres undefined)
[6]; read-out: Ki
  Ki: 2480 nM
[1]
  Ratio Ki: 253
[5]; read-out: Ki
  Ki: 6.1 nM
[7]
  Ki: 1540 nM
[2]
  Ratio Ki: 406
[3]
  inhibition: < 50%
[4]; read-out: Ki
  Ki: 641 nM

## Fc1ccc(CCCCN2CCN(c3ncccn3)CC2)cc1
[3]
  Ki: 3810 nM
[4]; read-out: Ki
  Ki: 134 nM

## Clc1ccc(N2CCN(CCCc3nc4ccccc4s3)CC2)cc1
[6]; read-out: Ki
  Ki: 214 nM
[1]
  Ratio Ki: 74.9
[2]
  Ratio Ki: 6.9
[3]
  Ki: > 10000 nM
[4]; read-out: Ki
  Ki: 1270 nM

## Clc1ccc(N2CCN(CCCCc3nc4ccccc4s3)CC2)cc1
[6]; read-out: Ki
  Ki: 31 nM
[1]
  Ratio Ki: 54.8
[2]
  Ratio Ki: 7.8
[4]; read-out: Ki
  Ki: 1900 nM

## Clc1ccc(N2CCN(CCCCCc3nc4ccccc4o3)CC2)cc1
[6]; read-out: Ki
  Ki: 119 nM
[1]
  Ratio Ki: 13
[5]; read-out: Ki
  Ki: 240 nM
[7]
  Ki: 3110 nM
[2]
  Ratio Ki: 0.5
[3]
  Ki: > 10000 nM
[4]; read-out: Ki
  Ki: 7940 nM

## Clc1ccc(N2CCN(CCCOc3ccccc3)CC2)cc1
[6]; read-out: pKi (converted)
  Ki: 794 nM
[1]
  Ratio Ki: 79.8
[5]; read-out: pKi (converted)
  Ki: 5.5 nM
[2]
  Ratio Ki: 130

## Fc1ccc2c(c1)CC(CCN1CCN(c3ccc(Cl)cc3)CC1)C2 (centres undefined)
[6]; read-out: Ki
  Ki: 2770 nM
[5]; read-out: Ki
  Ki: 13 nM
[7]
  Ki: 1420 nM
[3]
  inhibition: < 50%
[4]; read-out: Ki
  Ki: 837 nM

## Fc1ccc(OCCCN2CCN(c3ccc(Cl)cc3)CC2)cc1
[3]
  Ki: 2680 nM
[4]; read-out: Ki
  Ki: 135 nM

## Clc1ccc(N2C[C@H]3C[C@@H]2CN3CCCc2cc3ccccc3o2)cc1
[1]
  Ratio Ki: > 4.2
[5]; read-out: Ki
  Ki: 2400 nM
[2]
  Ratio Ki: 0.3
[3]
  inhibition: < 50%
[4]
  inhibition: < 50%

## Cc1ccc(N2CCN(CCCSc3ccc(F)cc3)CC2)nc1
[6]; read-out: Ki
  Ki: 170 nM
[1]
  Ratio Ki: 55.3
[5]; read-out: Ki
  Ki: 20 nM
[7]
  Ki: 1110 nM
[2]
  Ratio Ki: 8.5
[3]
  Ki: 2160 nM
[4]; read-out: Ki
  Ki: 222 nM

## Fc1ccc(SCCCN2CCN(c3ncccn3)CC2)cc1
[1]
  Ratio Ki: 20.1
[2]
  Ratio Ki: 3.2
[3]
  Ki: 1370 nM
[4]; read-out: Ki
  Ki: 495 nM

## Fc1ccc(OCCCN2CCN(c3ncccn3)CC2)cc1
[1]
  Ratio Ki: 151
[2]
  Ratio Ki: 185
[3]
  inhibition: < 50%
[4]; read-out: Ki
  Ki: 259 nM

## Fc1ccc(OCCCN2CCC(c3ccc(Cl)cc3)CC2)cc1
[1]
  Ratio Ki: 4.3
[2]
  Ratio Ki: 73.3
[3]
  Ki: 867 nM
[4]; read-out: Ki
  Ki: 126 nM

## FC(F)(F)c1ccc(OCCCN2CCN(c3ccccn3)CC2)cc1
[6]; read-out: Ki
  Ki: 355 nM
[1]
  Ratio Ki: 91
[5]; read-out: Ki
  Ki: 12 nM
[7]
  Ki: 1090 nM
[2]
  Ratio Ki: 29.6
[3]
  Ki: > 10000 nM
[4]; read-out: Ki
  Ki: 2340 nM

## Fc1ccc(SCCCN2CCN(c3ccc(Cl)cc3)CC2)cc1
[1]
  Ratio Ki: 24.3
[2]
  Ratio Ki: 48.5
[3]
  Ki: 2810 nM
[4]; read-out: Ki
  Ki: 52 nM

## Clc1ccc(N2CCN(CCc3nc4ccccc4o3)CC2)cc1
[6]; read-out: Ki
  Ki: 850 nM
[5]; read-out: Ki
  Ki: 1410 nM
[2]
  Ratio Ki: 0.6
[3]
  inhibition: < 50%
[4]
  inhibition: < 50%

## Clc1ccc(N2CCCN(CCCc3cc4ccccc4o3)CC2)cc1
[6]; read-out: Ki
  Ki: 1460 nM
[1]
  Ratio Ki: 13.5
[5]; read-out: Ki
  Ki: 185 nM
[7]
  Ki: 2510 nM
[2]
  Ratio Ki: 7.9
[3]
  Ki: 1520 nM
[4]; read-out: Ki
  Ki: 274 nM

## [O-][S+](CCCN1CCN(c2ccc(Cl)cc2)CC1)c1ccc(F)cc1 (centres undefined)
[6]; read-out: Ki
  Ki: 1340 nM
[1]
  Ratio Ki: 48.8
[5]; read-out: Ki
  Ki: 13 nM
[7]
  Ki: 635 nM
[2]
  Ratio Ki: 103
[3]
  inhibition: < 50%
[4]
  inhibition: < 50%

## Clc1ccc(N2CCN(CCc3cc4ccccc4o3)CC2)cc1
[3]
  inhibition: < 50%
[4]
  inhibition: < 50%

## Clc1ccc(N2CCN(CCCCc3nc4ccccc4o3)CC2)cc1
[6]; read-out: Ki
  Ki: 33 nM
[5]; read-out: Ki
  Ki: 30.6 nM
[2]
  Ratio Ki: 1.1
[3]
  inhibition: < 50%
[4]
  inhibition: < 50%

## Cc1ccc(N2CCN(CCCOc3ccc(F)cc3)CC2)nc1
[6]; read-out: Ki
  Ki: 187 nM
[1]
  Ratio Ki: 951
[7]
  Ki: 1050 nM
[2]
  Ratio Ki: 170
[3]
  Ki: 2580 nM
[4]; read-out: Ki
  Ki: 260 nM

## Fc1ccc(SCCCN2CCN(c3ccccn3)CC2)cc1
[1]
  Ratio Ki: 32.1
[2]
  Ratio Ki: 28.1
[3]
  Ki: 3220 nM
[4]; read-out: Ki
  Ki: 265 nM

## c1cnc(N2CCN(CCCCc3nc4ccccc4s3)CC2)nc1
[5]; read-out: Ki
  Ki: 0.84 nM

## c1cnc(N2CCN(CCCc3nc4ccccc4s3)CC2)nc1
[8]
  Ki: 342 nM
[9]
  Ki: 350 nM
[5]; read-out: Ki
  Ki: 3.9 nM
[10]
  Ki: 283 nM
[11]
  Ki: 280 nM
[12]
  Ki: 162 nM
  pKi: 6.79

## Fc1ccc(CCCCN2CCN(c3ccccn3)CC2)cc1
[3]
  Ki: 1450 nM

## Clc1ccc(N2CCN(CCCc3nc4ccccc4o3)CC2)cc1
[6]; read-out: Ki
  Ki: 180 nM
[1]
  Ratio Ki: 27.3
[5]; read-out: Ki
  Ki: 145 nM
[7]
  Ki: 3960 nM
[2]
  Ratio Ki: 1.5
[3]
  Ki: > 10000 nM
[4]; read-out: Ki
  Ki: 1170 nM

## O=C1c2ccccc2CC1CCN1CCN(c2ccc(Cl)cc2)CC1 (centres undefined)
[6]; read-out: Ki
  Ki: 4530 nM
[5]; read-out: Ki
  Ki: 36 nM
[7]
  Ki: > 10000 nM
[2]
  Ratio Ki: 126
[3]
  inhibition: < 50%
[4]; read-out: Ki
  Ki: 1700 nM
[4]; read-out: pKi (converted)
  Ki: 389 nM

## Cc1ccc(N2CCN(CCCCc3ccc(F)cc3)CC2)nc1
[3]
  Ki: 3260 nM
[4]; read-out: Ki
  Ki: 521 nM

## Clc1ccc(N2CCN(CCCc3cc4ccccc4o3)CC2)cc1
[6]; read-out: Ki
  Ki: 2290 nM
[1]
  Ratio Ki: 25.1
[5]; read-out: Ki
  Ki: 78.9 nM
[7]
  Ki: 1980 nM
[2]
  Ratio Ki: 29
[3]
  inhibition: < 50%
[4]; read-out: Ki
  Ki: 1410 nM
